Calls of active or inactive are those of the source. No cut-off for these calls is given here.

This is an account of results in ChEMBL document CHEMBL4706601, “The endocannabinoid system dual-target ligand N-cycloheptyl-1,2-dihydro-5-bromo-1-(4-fluorobenzyl)-6-methyl-2-oxo-pyridine-3-carboxamide improves disease severity in a mouse model of multiple sclerosis” (Eur J Med Chem, 2020).

Assay [1] has as its target T1, Monoacylglycerol lipase ABHD6 (Homo sapiens, UniProt Q9BV23).
T1 sequence (Q9BV23 whole entry): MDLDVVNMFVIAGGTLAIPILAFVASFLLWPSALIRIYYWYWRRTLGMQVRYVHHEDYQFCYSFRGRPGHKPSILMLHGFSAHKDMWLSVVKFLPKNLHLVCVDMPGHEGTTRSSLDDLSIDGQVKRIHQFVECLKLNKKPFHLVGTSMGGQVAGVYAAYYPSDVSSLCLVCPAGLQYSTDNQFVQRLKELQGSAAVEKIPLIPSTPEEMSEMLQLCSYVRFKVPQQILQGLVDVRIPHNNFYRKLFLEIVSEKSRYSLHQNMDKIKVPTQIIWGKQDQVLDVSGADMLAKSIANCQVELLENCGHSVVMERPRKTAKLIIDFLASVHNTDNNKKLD
Kind of assay: Inhibition of human ABHD6 expressed in HEK293 cells using 2-OG as substrate preincubated for 30 mins followed by substrate addition and measured after 5 mins by liquid scintillation spectroscopy. It is filed as cell-based. In short, it runs like this:
(§1)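 Homogenates (40 µg) from HEK293 stably expressing hABHD6 or hABHD12 pre-incubated with compound 30 min at 37 °C in […], 0.1% BSA, pH 7.6; then 10 μM 2-OG for 5 min at 37 °C. Aqueous phase tritium counted after CHCl3:MeOH stop; no-enzyme blanks and non-transfected HEK293 hydrolysis subtracted. Controls WWL70 10 μM, THL 20 μM.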

Assay [2] has as its target T2, Fatty-acid amide hydrolase 1 (Homo sapiens, UniProt O00519).
T2 sequence (O00519 whole entry): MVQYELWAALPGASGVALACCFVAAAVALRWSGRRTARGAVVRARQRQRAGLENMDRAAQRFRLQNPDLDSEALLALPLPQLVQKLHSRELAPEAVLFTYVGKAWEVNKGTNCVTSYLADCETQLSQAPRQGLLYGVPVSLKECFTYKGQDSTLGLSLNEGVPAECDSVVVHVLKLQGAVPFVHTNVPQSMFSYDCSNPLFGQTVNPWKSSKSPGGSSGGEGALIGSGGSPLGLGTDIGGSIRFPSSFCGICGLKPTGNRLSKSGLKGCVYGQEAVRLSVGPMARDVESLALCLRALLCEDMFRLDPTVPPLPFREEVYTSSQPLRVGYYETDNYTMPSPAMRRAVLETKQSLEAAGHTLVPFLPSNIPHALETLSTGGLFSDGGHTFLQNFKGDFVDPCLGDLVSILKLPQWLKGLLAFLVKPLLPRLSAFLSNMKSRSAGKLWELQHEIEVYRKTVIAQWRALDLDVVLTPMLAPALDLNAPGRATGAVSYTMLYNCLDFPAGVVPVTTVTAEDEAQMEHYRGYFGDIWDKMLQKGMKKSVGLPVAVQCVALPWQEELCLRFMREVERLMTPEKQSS
Kind of assay: Inhibition of FAAH in human U937 cells using [ethanolamine-1-3H]AEA as substrate preincubated for 15 mins followed by substrate addition and measured after 15 mins by liquid scintillation spectroscopy. In kind it is cell-based, U-937. The essentials:
(§2)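 Intact U937 cells, 10^6 per condition, pre-incubated with compound 15 min at 37 °C with shaking (screen at 10 μM; full curves for hits). Substrate: 1 μM AEA with 1 nM [3H]AEA (FAAH) or 10 μM 2-OG with 5 nM [3H]2-OG (MAGL), 15 min at 37 °C. Stopped with CHCl3:MeOH 1:1, aqueous tritium counted; mean ± SD, ≥3 experiments in triplicate.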

For the next assay, the target named is T3, Monoglyceride lipase (Homo sapiens, UniProt Q99685).
T3 sequence (Q99685 whole entry): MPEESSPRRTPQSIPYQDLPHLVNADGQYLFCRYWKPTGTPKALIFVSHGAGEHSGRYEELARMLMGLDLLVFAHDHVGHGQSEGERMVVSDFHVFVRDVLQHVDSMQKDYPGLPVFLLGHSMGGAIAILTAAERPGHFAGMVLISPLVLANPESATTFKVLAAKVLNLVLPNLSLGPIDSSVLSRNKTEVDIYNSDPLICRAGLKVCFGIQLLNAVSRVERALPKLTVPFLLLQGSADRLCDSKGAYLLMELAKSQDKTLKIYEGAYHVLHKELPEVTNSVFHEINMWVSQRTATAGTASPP
The experiment in a line: Inhibition of MAGL in human U937 cells using [glycerol-1,2,3-3H]2-OG as substrate preincubated for 15 mins followed by substrate addition and measured after 15 mins by liquid scintillation spectroscopy. In kind it is cell-based, U-937. The essentials: as §2

For assay [3], the target named is T4, Cannabinoid receptor 2 (Homo sapiens, UniProt P34972). The experiment in a line: Displacement of [3H]CP55940 from recombinant human CB2R expressed in CHO cell membranes incubated for 90 mins. On the set-up: species or system Membrane. In general terms: Loss of bound radioactivity is the signal in a displacement assay; it reports binding, not function.
In assay [4] the target is T5, Cannabinoid receptor 1 (Homo sapiens, UniProt P21554). The experiment in a line: Displacement of [3H]CP55940 from recombinant human CB1R expressed in CHO cell membranes incubated for 90 mins. Details: species or system Membrane.
Assay [5] deals with T6, Lysophosphatidylserine lipase ABHD12 (Homo sapiens, UniProt Q8N2K0).
T6 sequence (Q8N2K0 whole entry): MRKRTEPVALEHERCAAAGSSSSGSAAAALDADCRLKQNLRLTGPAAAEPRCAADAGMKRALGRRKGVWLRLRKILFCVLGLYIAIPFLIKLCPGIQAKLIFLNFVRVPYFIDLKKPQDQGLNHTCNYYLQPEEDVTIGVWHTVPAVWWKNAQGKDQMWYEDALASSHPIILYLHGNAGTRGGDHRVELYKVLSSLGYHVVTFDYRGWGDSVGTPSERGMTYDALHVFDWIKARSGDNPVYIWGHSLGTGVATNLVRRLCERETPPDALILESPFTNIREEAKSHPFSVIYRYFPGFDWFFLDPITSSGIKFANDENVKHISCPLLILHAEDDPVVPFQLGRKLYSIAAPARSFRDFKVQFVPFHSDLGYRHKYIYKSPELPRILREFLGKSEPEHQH
Kind of assay: Inhibition of human ABHD12 expressed in HEK293 cells using 2-OG as substrate preincubated for 30 mins followed by substrate addition and measured after 5 mins by liquid scintillation spectroscopy. In kind it is cell-based. The essentials:
as §1

Assay [6] has as its target T5, Cannabinoid receptor 1. The experiment in a line: Partial agonist activity at human CB1R expressed in CHO cell membranes after 90 mins by [35S]GTPgammaS assay. It is filed as functional, Membrane. The essentials:
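Membranes from CHO cells stably expressing hCB1 (10 µg), in 50 mM Tris-HCl, 3 mM MgCl2, 0.2 mM EDTA, 100 mM NaCl, 0.5% fatty-acid-free BSA, pH 7.4, with 10 µM GDP and 0.1 nM [35S]GTPγS. Compounds added at several concentrations. Incubated 90 min at 30 °C, then rapid filtration and radioactivity counting. Non-specific binding measured with 10 µM GTPγS.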
In general terms: GTPγS is a poorly hydrolysed GTP analogue; its binding reports G protein activation.

Assay [7] addresses T4, Cannabinoid receptor 2. Kind of assay: Inverse agonist activity at human CB2R expressed in CHO cell membranes after 90 mins by [35S]GTPgammaS assay. It is filed as functional, Membrane. In short, it runs like this: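 In-house CHO membranes expressing hCB1 or hCB2 (10 µg) in 50 mM Tris-HCl, 3 mM MgCl2, 0.2 mM EDTA, 100 mM NaCl, 0.5% fatty-acid-free BSA, pH 7.4, with 10 μM GDP and 0.1 nM [35S]GTPγS. Incubated 90 min at 30 °C; antagonist pre-incubated 30 min. Nonspecific binding with 10 μM GTPγS; bound label by filtration and counting; ≥3 experiments in triplicate.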

The target of assay [8] is Cannabinoid receptor 2 (Mus musculus) (UniProt P47936). Kind of assay: Agonist activity at CB2R in LPS induced mouse BV2 cells assessed as decrease in IL-1beta secretion at 10 uM preincubated for 30 mins followed by LPS stimulation for 4 hrs by ELISA. In kind it is cell-based. The following applies: BV-2, filed as agonist, time 270.0 min. The essentials: (§3)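 BV-2 murine microglia grown in high-glucose DMEM with 10% FBS. Treatments in FBS-free medium: test agonist 10 μM for 30 min, then LPS 5 μg/ml for 4 h; SR144528 10 μM given 15 min before agonist. DMSO ≤0.1% final. Medium spun 10 min at 1000×g; IL-1β, IL-6, IL-10 quantified by ELISA; three independent experiments in duplicate.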

For assay [9] the target is unchanged. Kind of assay: Agonist activity at CB2R in LPS induced mouse BV2 cells assessed as decrease in IL6 secretion at 10 uM preincubated for 30 mins followed by LPS stimulation for 4 hrs by ELISA. In kind it is cell-based. The settings on record: BV-2, filed as agonist, time 270.0 min. In short, it runs like this:
as §3
(An ELISA detects its analyte on a solid surface through an enzyme-linked reagent.)

The target is the same in assay [10]. The experiment in a line: Agonist activity at CB2R in LPS induced mouse BV2 cells assessed as increase in IL-10 secretion at 10 uM preincubated for 30 mins followed by LPS stimulation for 4 hrs by ELISA. In kind it is cell-based. The following applies: BV-2, filed as agonist, time 270.0 min. The essentials:
as §3

Cannabinoid receptor 2 (Mus musculus), sequence (P47936 whole entry): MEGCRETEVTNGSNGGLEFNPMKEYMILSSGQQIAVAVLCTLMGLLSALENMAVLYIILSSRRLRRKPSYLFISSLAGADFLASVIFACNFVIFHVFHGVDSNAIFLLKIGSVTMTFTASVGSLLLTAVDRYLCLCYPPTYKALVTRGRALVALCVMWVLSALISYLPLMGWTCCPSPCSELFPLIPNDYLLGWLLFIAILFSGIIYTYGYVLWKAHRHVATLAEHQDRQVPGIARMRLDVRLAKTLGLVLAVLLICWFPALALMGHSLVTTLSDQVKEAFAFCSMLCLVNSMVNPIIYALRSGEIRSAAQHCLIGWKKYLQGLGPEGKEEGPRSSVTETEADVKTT
T4 sequence (P34972 whole entry): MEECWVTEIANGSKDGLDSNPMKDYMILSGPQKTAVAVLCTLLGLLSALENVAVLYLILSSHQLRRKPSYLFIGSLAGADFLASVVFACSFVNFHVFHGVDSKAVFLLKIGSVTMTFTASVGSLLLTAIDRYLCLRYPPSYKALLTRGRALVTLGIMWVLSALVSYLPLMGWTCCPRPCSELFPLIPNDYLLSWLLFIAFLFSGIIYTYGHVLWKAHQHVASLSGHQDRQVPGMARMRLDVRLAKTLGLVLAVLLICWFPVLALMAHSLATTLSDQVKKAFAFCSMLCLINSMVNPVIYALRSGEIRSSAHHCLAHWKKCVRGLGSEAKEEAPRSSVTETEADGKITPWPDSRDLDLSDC
T5 sequence (P21554 whole entry): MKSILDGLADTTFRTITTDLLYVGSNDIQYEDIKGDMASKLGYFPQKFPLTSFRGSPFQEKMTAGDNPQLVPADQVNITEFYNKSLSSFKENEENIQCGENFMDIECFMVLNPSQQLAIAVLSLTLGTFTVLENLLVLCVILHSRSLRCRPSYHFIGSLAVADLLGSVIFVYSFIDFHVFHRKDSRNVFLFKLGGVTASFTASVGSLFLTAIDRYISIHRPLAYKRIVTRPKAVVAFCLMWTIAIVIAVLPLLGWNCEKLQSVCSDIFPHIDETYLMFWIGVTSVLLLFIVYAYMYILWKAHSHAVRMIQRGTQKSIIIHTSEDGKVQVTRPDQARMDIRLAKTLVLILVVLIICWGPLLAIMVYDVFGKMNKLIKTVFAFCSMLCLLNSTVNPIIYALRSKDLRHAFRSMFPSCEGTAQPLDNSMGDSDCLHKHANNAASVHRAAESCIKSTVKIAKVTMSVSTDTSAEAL

As for `Cc1c(-c2ccc(F)cc2)cc(C(=O)NC2CCCCCC2)c(=O)n1Cc1ccc(F)cc1`, the IC50 is above 10 µM in assay [1], 530 nM in assay [2], above 10 µM at Monoglyceride lipase and 600 nM in assay [5]. Further, the Ki at Cannabinoid receptor 2 [3] was found to be 28.9 nM; on Cannabinoid receptor 1 [4] it was 49.3 nM. Also, the EC50 at Cannabinoid receptor 1 [6] is 120 nM; on Cannabinoid receptor 2 [7], 6.45 nM.

As for `CCCC(C)(C)c1ccc2c(c1)OC(C)(C)[C@@H]1CC=C(C)C[C@@H]21`, the outcome in assay [8], in [9] and in assay [10] was Active.

The IC50 is the concentration needed to halve the response being measured. A low value points to greater potency. For orientation: Ki means a measure of affinity in units of concentration, obtained from inhibition or displacement. For orientation: EC50 means the concentration giving half of the maximal effect. Lower therefore signals an effect from little substance.
